Here are results for 1 molecule from ChEMBL document CHEMBL4196139, “Discovery of 4-Benzyloxybenzo[ d]isoxazole-3-amine Derivatives as Highly Selective and Orally Efficacious Human Sphingomyelin Synthase 2 Inhibitors that Reduce Chronic Inflammation in db/ db Mice” (J Med Chem, 2018).

A short description of series [1]: Tmax in ICR mouse at 20 mg/kg, po by LC-MS/MS analysis. As to conditions: in vivo. In kind it is ADME, organism-based. The method, boiled down:
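Male ICR mice, 4 per group, gavaged at 20 mg/kg in 0.5% carboxymethylcellulose sodium. Samples taken at 0.5, 1, 2, 3, 5, 7, 12 and 24 h and quantified by LC-MS/MS. Parameters derived from mean serum concentration. Values are mean ± SEM.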

Series [2] relates to Mus musculus. The series is described as follows: In vivo inhibition of SMS in ICR mouse liver at 50 mg/kg, po administered as single dose via gavage and measured after 2 hrs post dose by HPLC analysis. In kind it is functional, organism-based. The method in brief: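 Male ICR mice, 3 per group, fasted overnight and given a single oral dose of 50 mg/kg in 0.5% CMC-Na. Livers removed 2 h later and homogenized in 0.25 M sucrose, 50 mM Tris-HCl pH 7.4, 1 mM EDTA. The supernatant was assayed for SMS activity by HPLC of C6-NBD-Cer and C6-NBD-SM.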

Series [3] has as its system Mus musculus. In words: In vivo inhibition of SMS in po dosed ICR mouse assessed as decrease in NBD-SM levels in plasma using NBD-ceramide as substrate administered as single dose via gavage and measured after 1 to 2 hrs post dose by HPLC analysis. Format: functional, organism-based. The method, boiled down: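 Male ICR mice, 5 per group, fasted overnight and gavaged with 50 or 100 mg/kg in 0.5% CMC-Na. C6-NBD-ceramide was injected into the tail vein pre-dose and at 1 and 2 h after dosing. Blood drawn 5 min after each injection, and NBD-SM product in plasma measured by HPLC.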

Series [4] concerns Mus musculus. The series is described as follows: Antiinflammatory activity in db/db mouse model assessed as reduction in plasma IL6 levels at 20 to 50 mg/kg, po administered daily for 6 weeks by ELISA. In kind it is functional, organism-based. The method, boiled down:
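db/db mice, 4–5 weeks old, n = 4–5 per group, received 20 or 50 mg/kg/day orally in 0.5% CMC-Na for 6 weeks. Serum collected from the eye after a 6 h fast. IL-6 or insulin measured by ELISA following the kit instructions.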

Series [5] relates to Mus musculus. The series is described as follows: Effect on fasting blood glucose levels in db/db mouse model at 20 to 50 mg/kg, po administered daily for 4 to 6 weeks. In kind it is functional, organism-based.
The subject of series [6] is Mus musculus. In words: Antiinflammatory activity in db/db mouse model assessed as reduction in IL6 mRNA expression in liver at 20 to 50 mg/kg, po administered daily for 6 weeks by SYBR green labeled PCR analysis. Format: functional, organism-based. The method, boiled down:
(§1)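 db/db mice, 4–5 weeks old, n = 4–5 per group, dosed orally at 20 or 50 mg/kg/day in 0.5% CMC-Na for 6 weeks. Total RNA extracted from liver or white adipose tissue with Trizol. Transcripts quantified by SYBR Green real-time qPCR with specific primers.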

The subject of series [7] is Mus musculus. The series is described as follows: Antiinflammatory activity in db/db mouse model assessed as reduction in TNFalpha mRNA expression in liver at 20 to 50 mg/kg, po administered daily for 6 weeks by SYBR green labeled PCR analysis. In kind it is functional, organism-based. The method in brief: as §1
In series [8] the test system is Mus musculus. In words: Antiinflammatory activity in db/db mouse model assessed as reduction in IL1beta mRNA expression in liver at 50 mg/kg, po administered daily for 6 weeks by SYBR green labeled PCR analysis. Format: functional, organism-based. The method, boiled down: as §1
Series [9] concerns Mus musculus. The series is described as follows: Antiinflammatory activity in db/db mouse model assessed as reduction in IL1beta mRNA expression in white adipose tissue at 20 to 50 mg/kg, po administered daily for 6 weeks by SYBR green labeled PCR analysis. In kind it is functional, organism-based. The method in brief:
as §1

Series [10] concerns Mus musculus. In words: Antiinflammatory activity in db/db mouse model assessed as reduction in IL1beta mRNA expression in liver at 20 mg/kg, po administered daily for 6 weeks by SYBR green labeled PCR analysis. Format: functional, organism-based. The method in brief:
as §1

Series [11] has as its system Mus musculus. The series is described as follows: Anti-obesity activity in db/db mouse model assessed as reduction in triglyceride levels in liver at 50 mg/kg, po administered daily for 6 weeks. In kind it is functional, organism-based. The method, boiled down:
(§2)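 db/db mice, 4–5 weeks old, randomized into groups of 4–5. Dosed orally each day for 6 weeks with 20 or 50 mg/kg/day in 0.5% sodium carboxymethylcellulose; vehicle controls received the same. Liver lipid content was then measured.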

Series [12] relates to Mus musculus. The series is described as follows: Anti-obesity activity in db/db mouse model assessed as reduction in LDL-C levels in liver at 50 mg/kg, po administered daily for 6 weeks. In kind it is functional, organism-based. The method in brief:
as §2

Series [13] deals with Mus musculus. The series is described as follows: Anti-obesity activity in db/db mouse model assessed as increase in HDL-C levels in liver at 50 mg/kg, po administered daily for 6 weeks. Format: functional, organism-based. The method in brief:
as §2

Another series has as its system RAW264.7. The series is described as follows: Induction of apoptosis in mouse RAW264.7 cells at 1 to 5 uM after 24 hrs by flow cytometry. Format: cell-based. As to conditions: raw264.7, 24 h.
The test system of series [14] is Mus musculus. In words: Effect on ceramide (16:0) levels in white adipose tissue of db/db mouse model at 20 mg/kg, po administered daily for 6 weeks by LC analysis. Format: functional, organism-based.

The source made the active and inactive calls. The rule behind the calls is not given here.

For `Fc1ccc(Cl)c(COc2cccc3onc(Nc4cccnc4)c23)c1`, the Tmax (commonly the time at which the peak concentration occurs) in series [1] stood at 2.2 h. Besides, the inhibition result in the series with Mus musculus [2] is “Active”. Further, the inhibition result in the series with Mus musculus [3] is “Dose-dependent effect”. Besides, the outcome with Mus musculus [4], in the series on Mus musculus [6], with Mus musculus [7], in the series on Mus musculus [8], in the series with Mus musculus [9] and with Mus musculus [11] was Active. The outcome in the series with Mus musculus [12], with Mus musculus [13] and in the series with Mus musculus [14] was Active. The result in the series on Mus musculus [5] and in the series on Mus musculus [10] was inactive. Also, the Activity result in the series with RAW264.7 is recorded as “Non-Toxic”.
